ChEMBL document CHEMBL1129629, “Orally active, nonpeptide vasopressin V2 receptor antagonists: a novel series of 1-[4-(benzoylamino)benzoyl]-2,3,4,5-tetrahydro-1H-benzazepines and related compounds” (J Med Chem, 1996)
pIC50: −log10 of the molar value.

Experiments:
[1] = biological target: T1, Vasopressin V2 receptor (Rattus norvegicus, UniProt Q00788); experiment: Displacement of [3H]-AVP from its AVP-V2 receptor binding site in rat kidney
Outline: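 Radioligand competition with [3H]AVP on plasma membrane preparations, rat liver for V1a and rat kidney for V2. Assays run in duplicate. Reported intraassay variation is under 3% and interassay variation under 20%.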

[2] = biological target: T2, Vasopressin V1a receptor (Rattus norvegicus, UniProt P30560); experiment: Displacement of [3H]AVP from AVP-V1a receptor binding site in rat liver
T2 sequence (P30560 whole entry): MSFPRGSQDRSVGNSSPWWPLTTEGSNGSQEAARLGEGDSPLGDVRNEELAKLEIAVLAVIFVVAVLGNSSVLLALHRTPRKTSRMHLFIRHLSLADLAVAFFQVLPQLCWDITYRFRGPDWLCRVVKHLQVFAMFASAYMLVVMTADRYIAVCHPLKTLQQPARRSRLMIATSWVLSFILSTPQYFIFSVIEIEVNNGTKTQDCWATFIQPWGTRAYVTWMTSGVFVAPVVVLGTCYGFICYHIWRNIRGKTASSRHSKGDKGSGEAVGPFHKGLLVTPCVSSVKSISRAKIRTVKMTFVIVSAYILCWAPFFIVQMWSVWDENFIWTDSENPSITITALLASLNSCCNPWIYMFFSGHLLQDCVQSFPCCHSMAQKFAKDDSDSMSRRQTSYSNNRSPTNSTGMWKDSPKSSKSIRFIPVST
Outline: (§1)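 Radioligand competition with [3H]AVP on plasma membrane preparations, rat liver for V1a and rat kidney for V2. […] Assays run in duplicate. Reported intraassay variation is under 3% and interassay variation under 20%.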

[3] = tested on: Rattus norvegicus; experiment: Dose(mg/kg) required for a 3-fold increase in the 2-h urine volume over the control rats.; assay type: functional
Outline: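 Hydrated conscious rats, compound given orally at three or four doses. Spontaneously voided urine collected every 2 h over 8 h. ED3 (mg/kg) read from the dose–response curve as the dose giving a 3-fold rise in 2-h urine volume over control rats. ">" means no 3-fold rise at the highest dose tested.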

[4] = tested on: Rattus norvegicus; experiment: UV values mean 2-h urine volume (mL) when the compound was administered orally at a dose of 10 mg/kg; assay type: functional; conditions: route oral
Outline: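 Conscious rats dosed orally at 10 mg/kg, with urine voided spontaneously. The value is urine volume (mL) collected over the first 2 h, given as mean ± SEM of 4 rats and set against control rats (n = 4).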

[5] = biological target: T1, Vasopressin V2 receptor; experiment: Compound was tested for its ability to displace [3H]AVP from its specific binding sites in rat Kidney (AVP-V2 receptor).; outline: as §1
[6] = biological target: T2, Vasopressin V1a receptor; experiment: Compound was tested for its ability to displace [3H]AVP from its specific binding sites in Rat liver (AVP-V1a receptor).; outline: as §1

T1 sequence (Q00788 whole entry): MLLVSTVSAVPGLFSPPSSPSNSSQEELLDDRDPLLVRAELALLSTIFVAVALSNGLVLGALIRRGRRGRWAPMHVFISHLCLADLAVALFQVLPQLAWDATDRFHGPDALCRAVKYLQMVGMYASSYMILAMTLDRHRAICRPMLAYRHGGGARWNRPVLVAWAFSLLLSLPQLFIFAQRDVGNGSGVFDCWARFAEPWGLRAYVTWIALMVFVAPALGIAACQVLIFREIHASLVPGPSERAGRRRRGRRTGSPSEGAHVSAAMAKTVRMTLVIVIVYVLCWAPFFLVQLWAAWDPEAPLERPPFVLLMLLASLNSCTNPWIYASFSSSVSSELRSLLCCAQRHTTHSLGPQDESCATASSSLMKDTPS

Compound | pIC50 [1] | pIC50 [2] | ED3 [3] [mg/kg] | Activity [4] [mL] | pIC50 [5] | pIC50 [6]
CC(=O)NC1CCCN(C(=O)c2ccc(NC(=O)c3ccccc3C)cc2)c2ccccc21 (stereo not given) | 6.82 | 5.49 | >30 | – | – | –
CCCC(=O)Nc1ccc(C(=O)N2CCCc3ccccc32)cc1 | 5.15 | 5.37 | – | – | – | –
Cc1ccccc1C(=O)Nc1ccc(C(=O)N2CCCC(N(C)C)c3ccccc32)cc1 (stereo not given) [MOZAVAPTAN] | – | 5.85 | 3.8 | 12.3 | – | –
CN(C)C1CCCN(C(=O)c2ccc(NC(=O)c3cc(Cl)cc(Cl)c3)cc2)c2ccccc21 (stereo not given) | 7.70 | 5.59 | – | – | – | –
CC(=O)O/N=C1\CCCN(C(=O)c2ccc(NC(=O)c3ccccc3C)cc2)c2ccccc21 | – | – | > 30 | – | 7.24 | 5.64
Cc1ccc(C(=O)Nc2ccc(C(=O)N3CCCc4ccccc43)cc2)cc1 | 5.85 | 5.00 | – | – | – | –
O=C(Nc1ccc(C(=O)N2CCCc3ccccc32)cc1)c1ccsc1 | 5.77 | 5.77 | – | – | – | –
Cc1ccccc1C(=O)Nc1ccc(C(=O)N2CCCOc3ccccc32)cc1 | 6.96 | 5.92 | – | – | – | –
O=C(Nc1ccccc1C(=O)N1CCCc2ccccc21)c1ccccc1 | 4.66 | 4.06 | – | – | – | –
CC(C)C(=O)Nc1ccc(C(=O)N2CCCc3ccccc32)cc1 | 5.09 | 5.62 | – | – | – | –
O=C(Nc1ccccc1)Nc1ccc(C(=O)N2CCCCc3ccccc32)cc1 | 6.74 | 6.12 | – | – | – | –
O=C(Nc1ccc(C(=O)N2CCCc3ccccc32)cc1)c1ccccc1 | – | 5.80 | – | – | – | –
Cc1ccccc1C(=O)Nc1ccc(C(=O)N2CCN(C)Cc3ccccc32)cc1 | 6.77 | 5.74 | – | – | – | –
O=C(Nc1ccc(C(=O)N2CCCc3ccccc32)cc1)c1cccc(Cl)c1 | – | 5.19 | – | – | – | –
Cc1ccccc1C(=O)Nc1ccc(C(=O)N2CCOCc3ccccc32)cc1 | 6.52 | 6.20 | – | – | – | –
O=C(Nc1ccc(C(=O)N2CCCc3ccccc32)cc1)c1ccccc1[N+](=O)[O-] | 6.28 | 5.57 | – | – | – | –
CN(C)C1CCCN(C(=O)c2ccc(NC(=O)c3ccccc3N)cc2)c2ccccc21 (stereo not given) | 6.72 | 5.72 | – | – | – | –
CN(C)C1CCCN(C(=O)c2ccc(NC(=O)c3ccccc3[N+](=O)[O-])cc2)c2ccccc21 (stereo not given) | 7.15 | 5.59 | – | – | – | –
Cc1cccc(C(=O)Nc2ccc(C(=O)N3CCCc4ccccc43)cc2)c1 | 6.17 | 5.51 | – | – | – | –
Cc1ccc(C(=O)Nc2ccc(C(=O)N3CCCc4ccccc43)cc2)cc1C | 5.92 | < 4.00 | – | – | – | –
CNC(=O)NC1CCCN(C(=O)c2ccc(NC(=O)c3ccccc3C)cc2)c2ccccc21 (stereo not given) | 7.02 | 5.55 | – | – | – | –

Compound | pIC50 [1] | pIC50 [2] | ED3 [3] [mg/kg] | Activity [4] [mL] | pIC50 [5] | pIC50 [6]
O=C(Nc1ccc(C(=O)N2CCCc3ccccc32)cc1)c1cc(Cl)cc(Cl)c1 | 7.09 | 5.03 | – | – | – | –
Cc1ccccc1C(=O)Nc1ccc(C(=O)N2CCCc3ccccc32)cc1 | – | 5.85 | – | – | – | –
O=C(Nc1ccc(C(=O)N2CCCc3ccccc32)cc1)c1ccccc1Cl | 6.38 | 5.80 | – | – | – | –
Cc1ccc(C(=O)Nc2ccc(C(=O)N3CCCC(N(C)C)c4ccccc43)cc2)cc1 (stereo not given) | 7.36 | 4.59 | – | – | – | –
O=C(Nc1ccc(C(=O)N2CCCc3ccccc32)cc1)c1ccc(Cl)cc1 | 5.72 | 5.29 | – | – | – | –
Cc1ccccc1C(=O)Nc1ccc(C(=O)N2CCCC(O)c3ccccc32)cc1 (stereo not given) | 7.54 | 6.85 | – | 3.6 | – | –
CCNC1CCCN(C(=O)c2ccc(NC(=O)c3ccccc3C)cc2)c2ccccc21 (stereo not given) | 7.54 | 5.80 | 8 | 5.4 | – | –
CCOc1ccc(C(=O)Nc2ccc(C(=O)N3CCCc4ccccc43)cc2)cc1 | < 4.00 | 4.85 | – | – | – | –
O=C(Nc1ccc(C(=O)N2CCCc3ccccc32)cc1)c1ccc(Cl)cc1Cl | 6.60 | < 4.00 | – | – | – | –
CCOC(=O)CN(C)C1CCCN(C(=O)c2ccc(NC(=O)c3ccccc3C)cc2)c2ccccc21 (stereo not given) | 7.54 | 6.01 | >30 | – | – | –
Cc1ccccc1C(=O)Nc1ccc(C(=O)N2CCN(C)c3ccccc32)cc1 | 6.40 | 5.29 | – | – | – | –
CNC1CCCN(C(=O)c2ccc(NC(=O)c3ccccc3C)cc2)c2ccccc21 (stereo not given) | 7.62 | 6.14 | 4.6 | 8.3 | – | –
O=C(Nc1cccc(C(=O)N2CCCc3ccccc32)c1)c1ccccc1 | 4.40 | < 4.00 | – | – | – | –
COc1ccc(C(=O)Nc2ccc(C(=O)N3CCCc4ccccc43)cc2)cc1 | 5.74 | 5.66 | – | – | – | –
Cc1ccccc1C(=O)N(C)c1ccc(C(=O)N2CCCC(N(C)C)c3ccccc32)cc1 (stereo not given) | 6.00 | 4.72 | – | – | – | –
O=C(CCc1ccccc1)Nc1ccc(C(=O)N2CCCc3ccccc32)cc1 | 5.21 | 5.64 | – | – | – | –
Cc1ccc(C(=O)Nc2ccc(C(=O)N3CCCc4ccccc43)cc2)c(C)c1 | 6.68 | 5.48 | – | – | – | –
O=C(Cc1ccccc1)Nc1ccc(C(=O)N2CCCc3ccccc32)cc1 | 6.00 | 5.49 | – | – | – | –
CN(C)C1CCCN(C(=O)c2ccc(NC(=O)c3ccc(Cl)cc3Cl)cc2)c2ccccc21 (stereo not given) | 7.89 | 5.89 | – | – | – | –
O=C(Nc1ccc(C(=O)N2CCCCc3ccccc32)cc1)c1ccccc1Cl | 7.54 | 7.35 | – | – | – | –
O=C(Nc1ccc(C(=O)N2CCCc3ccccc32)cc1)c1cccnc1 | 5.12 | 4.96 | – | – | – | –

Compound | pIC50 [1] | pIC50 [2] | ED3 [3] [mg/kg] | Activity [4] [mL] | pIC50 [5] | pIC50 [6]
COc1ccccc1C(=O)Nc1ccc(C(=O)N2CCCc3ccccc32)cc1 | 5.68 | 5.72 | – | – | – | –
Cc1cccc(C(=O)Nc2ccc(C(=O)N3CCCC(N(C)C)c4ccccc43)cc2)c1 (stereo not given) | 7.85 | 5.62 | >30 | – | – | –
O=C(Nc1ccc(C(=O)N2CCCC(N3CCCCC3)c3ccccc32)cc1)c1ccccc1Cl (stereo not given) | 6.85 | 5.55 | – | – | – | –
Cc1ccccc1C(=O)Nc1ccc(C(=O)N2CCCC(N)c3ccccc32)cc1 (stereo not given) | 7.49 | 6.41 | – | – | – | –
CC(=O)Nc1ccc(C(=O)N2CCCc3ccccc32)cc1 | < 4.00 | 4.13 | – | – | – | –
O=C(Nc1ccc(C(=O)N2CCCCc3ccccc32)cc1)Oc1ccccc1 | – | – | – | – | 6.10 | 5.11
CCCN(C)C1CCCN(C(=O)c2ccc(NC(=O)c3ccccc3C)cc2)c2ccccc21 (stereo not given) | 7.66 | 5.92 | 4.9 | 8.3 | – | –
CN(C)C1CCCN(C(=O)c2ccc(NC(=O)c3ccccc3)cc2)c2ccccc21 (stereo not given) | 7.57 | 5.52 | >30 | – | – | –
O=C(c1ccc(NS(=O)(=O)c2ccccc2)cc1)N1CCCCc2ccccc21 | 5.80 | 5.60 | – | – | – | –
COc1cccc(C(=O)Nc2ccc(C(=O)N3CCCc4ccccc43)cc2)c1 | – | 5.55 | – | – | – | –
O=C(Nc1ccc(C(=O)N2CCCc3ccccc32)cc1)c1ccc([N+](=O)[O-])cc1 | 5.19 | < 4.00 | – | – | – | –
CC(=O)Nc1ccccc1C(=O)Nc1ccc(C(=O)N2CCCC(N(C)C)c3ccccc32)cc1 (stereo not given) | 6.19 | 4.80 | – | – | – | –
CCCNC1CCCN(C(=O)c2ccc(NC(=O)c3ccccc3C)cc2)c2ccccc21 (stereo not given) | 7.30 | 6.05 | 6.6 | 5.6 | – | –
O=C(Nc1ccc(C(=O)N2CCCc3ccccc32)cc1)c1ccco1 | 5.19 | 5.40 | – | – | – | –
Cc1ccccc1C(=O)Nc1ccc(C(=O)N2CCCC(N(C)CC(N)=O)c3ccccc32)cc1 (stereo not given) | – | – | 6.4 | 6.2 | – | –
Cc1ccccc1C(=O)Nc1ccc(C(=O)N2CCOc3ccccc32)cc1 | 5.39 | 5.11 | – | – | – | –
Cc1ccccc1C(=O)Nc1ccc(C(=O)N2CCCC(N(C)CC#N)c3ccccc32)cc1 (stereo not given) | 7.60 | 5.49 | >30 | – | – | –
COc1ccccc1C(=O)Nc1ccc(C(=O)N2CCCC(N(C)C)c3ccccc32)cc1 (stereo not given) | 7.11 | 6.00 | – | – | – | –
O=C(Nc1ccc(C(=O)N2CCCc3ccccc32)cc1)c1cccc([N+](=O)[O-])c1 | 6.12 | 4.80 | – | – | – | –
CN(C)C1CCCN(C(=O)c2ccc(NC(=O)c3ccccc3Cl)cc2)c2ccccc21 (stereo not given) | 7.57 | 5.52 | 4.2 | 7 | – | –
CCCCOc1ccc(C(=O)Nc2ccc(C(=O)N3CCCc4ccccc43)cc2)cc1 | < 4.00 | < 4.00 | – | – | – | –
